ChEMBL document CHEMBL3414452, “Synthesis and in vitro antiplasmodial evaluation of 7-chloroquinoline-chalcone and 7-chloroquinoline-ferrocenylchalcone conjugates” (Eur J Med Chem, 2015)
pIC50: −log10 of the molar value.

What was measured:
[1] = test system: Plasmodium falciparum; test: Antimalarial activity against CQ-resistant Plasmodium falciparum W2 assessed as parasite growth inhibition after 48 hrs by YOYO-1 dye based flow cytometry; assay type: functional, organism-based; details: W2, 48 h
Summary of the method: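 W2 strain cultured in RPMI-1640 with 10% human serum, sorbitol-synchronized (5%). Ring-stage microcultures exposed to a range of compound concentrations (DMSO ≤0.1% final; 0.1% DMSO controls) for 48 h. Fixed 48 h in 1% formaldehyde/PBS pH 7.4 at room temperature, stained with 1 nM YOYO-1 in 0.1% Triton X-100/PBS, and parasitemia read by flow cytometry. IC50 from nonlinear fit of duplicate experiments.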

[2] = test system: HeLa; test: Cytotoxicity against human HeLa cells after 24 hrs by trypan blue dye exclusion assay; assay type: cell-based
Summary of the method: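 HeLa cells grown in DMEM with penicillin/streptomycin. Compound from DMSO stock was added once cultures reached 70% confluency, then incubated 24 h at 37 °C under CO₂. Cells were PBS-washed, detached with 0.25% trypsin for 5 min, and resuspended in PBS. Trypan blue was added for about 10 min at room temperature. Viable and dead cells were counted by hemacytometer, and IC₅₀ derived.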

[3] = Selectivity index, ratio of IC50 for human HeLa cells to IC50 for CQ-resistant Plasmodium falciparum W2; assay type: toxicity, cell-based; details: read-out: Ratio IC50
Summary of the method: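 Ratio of HeLa IC50 to W2 IC50. HeLa cells grown in DMEM with penicillin/streptomycin to 70% confluency, dosed from DMSO stocks, and incubated 24 h at 37 °C in CO2. Cells were then washed, trypsinized, stained with trypan blue for about 10 min at room temperature, and viable/dead cells counted by hemacytometer. IC50 fitted from counts.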

| Structure (SMILES) | pIC50 [1] | pIC50 [2] | selectivity ratio [3] |
| --- | --- | --- | --- |
| COc1ccc(C(=O)/C=C/c2ccc(OCC(=O)O)cc2)cc1 | < 5.00 |  |  |
| O=C(O)COc1ccc(/C=C/C(=O)c2ccccc2)cc1 | < 5.00 |  |  |
| O=Cc1ccc(OCC(=O)NCCNc2ccnc3cc(Cl)ccc23)cc1 | 6.38 |  |  |
| O=Cc1ccc(OCC(=O)NCCCNc2ccnc3cc(Cl)ccc23)cc1 | 7.13 |  |  |
| O=Cc1ccc(OCC(=O)NCCCCNc2ccnc3cc(Cl)ccc23)cc1 | 6.35 |  |  |
| O=Cc1ccc(OCC(=O)NCCCCCCNc2ccnc3cc(Cl)ccc23)cc1 | 6.06 |  |  |
| O=C(COc1ccc(/C=C/C(=O)c2ccccc2)cc1)NCCNc1ccnc2cc(Cl)ccc12 | 6.04 |  |  |
| O=C(COc1ccc(/C=C/C(=O)c2ccccc2)cc1)NCCCNc1ccnc2cc(Cl)ccc12 | 6.96 |  |  |
| O=C(COc1ccc(/C=C/C(=O)c2ccccc2)cc1)NCCCCNc1ccnc2cc(Cl)ccc12 | 6.86 |  |  |
| COc1ccc(C(=O)/C=C/c2ccc(OCC(=O)NCCNc3ccnc4cc(Cl)ccc34)cc2)cc1 | 6.42 |  |  |
| COc1ccc(C(=O)/C=C/c2ccc(OCC(=O)NCCCNc3ccnc4cc(Cl)ccc34)cc2)cc1 | 6.66 |  |  |
| COc1ccc(C(=O)/C=C/c2ccc(OCC(=O)NCCCCNc3ccnc4cc(Cl)ccc34)cc2)cc1 | 7.20 |  |  |
| COc1ccc(C(=O)/C=C/c2ccc(OCC(=O)NCCCCCCNc3ccnc4cc(Cl)ccc34)cc2)cc1 | 7.45 | 4.40 | 1130 |
| O=C(O)COc1ccc(C(=O)/C=C/c2ccccc2)cc1 | < 5.00 |  |  |
| COc1ccc(/C=C/C(=O)c2ccc(OCC(=O)O)cc2)cc1 | < 5.00 |  |  |
| CC(=O)c1ccc(OCC(=O)NCCNc2ccnc3cc(Cl)ccc23)cc1 | 6.25 |  |  |
| CC(=O)c1ccc(OCC(=O)NCCCNc2ccnc3cc(Cl)ccc23)cc1 | 6.76 |  |  |
| CC(=O)c1ccc(OCC(=O)NCCCCNc2ccnc3cc(Cl)ccc23)cc1 | 6.83 |  |  |
| CC(=O)c1ccc(OCC(=O)NCCCCCCNc2ccnc3cc(Cl)ccc23)cc1 | 7.15 |  |  |
| O=C(COc1ccc(C(=O)/C=C/c2ccccc2)cc1)NCCNc1ccnc2cc(Cl)ccc12 | 6.08 |  |  |
| O=C(COc1ccc(C(=O)/C=C/c2ccccc2)cc1)NCCCNc1ccnc2cc(Cl)ccc12 | 7.33 |  |  |
| O=C(COc1ccc(C(=O)/C=C/c2ccccc2)cc1)NCCCCNc1ccnc2cc(Cl)ccc12 | 6.40 |  |  |
| O=C(COc1ccc(C(=O)/C=C/c2ccccc2)cc1)NCCCCCCNc1ccnc2cc(Cl)ccc12 | 5.39 |  |  |
| COc1ccc(/C=C/C(=O)c2ccc(OCC(=O)NCCNc3ccnc4cc(Cl)ccc34)cc2)cc1 | 5.56 |  |  |
| COc1ccc(/C=C/C(=O)c2ccc(OCC(=O)NCCCNc3ccnc4cc(Cl)ccc34)cc2)cc1 | 7.30 |  |  |
| COc1ccc(/C=C/C(=O)c2ccc(OCC(=O)NCCCCNc3ccnc4cc(Cl)ccc34)cc2)cc1 | 6.77 |  |  |
| COc1ccc(/C=C/C(=O)c2ccc(OCC(=O)NCCCCCCNc3ccnc4cc(Cl)ccc34)cc2)cc1 | 7.75 | 4.60 | 1400 |
| C[C@@H]1CC[C@H]2[C@@H](C)C(=O)O[C@@H]3O[C@@]4(C)CC[C@@H]1[C@]32OO4 [ARTEMISININ] | 8.19 |  |  |
